pIC50, pKd, pKi: −log10 of the molar value. Active and inactive are the calls of the source. No cut-off for these calls is given here.
Assays:
[1] = target: T1, Indoleamine 2,3-dioxygenase 1 (Homo sapiens, UniProt P14902); assay: Inhibition of human IDO1 expressed in HEK293 cells assessed as kynurenine release after 5 hrs by spectrophotometry; format: cell-based
[2] = target: T1, Indoleamine 2,3-dioxygenase 1; assay: Uncompetitive inhibition of human recombinant IDO1 using L-tryptophan as substrate
Procedure, shortened: (§1)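 Reversibility and inhibition mode taken from kinetic graphical plots of recombinant human IDO-1 activity. The enzyme assay used a methylene blue/ascorbate regeneration system. Ki derived by plotting [S]/V against inhibitor concentration.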
Target sequence in this assay (P14902 whole entry): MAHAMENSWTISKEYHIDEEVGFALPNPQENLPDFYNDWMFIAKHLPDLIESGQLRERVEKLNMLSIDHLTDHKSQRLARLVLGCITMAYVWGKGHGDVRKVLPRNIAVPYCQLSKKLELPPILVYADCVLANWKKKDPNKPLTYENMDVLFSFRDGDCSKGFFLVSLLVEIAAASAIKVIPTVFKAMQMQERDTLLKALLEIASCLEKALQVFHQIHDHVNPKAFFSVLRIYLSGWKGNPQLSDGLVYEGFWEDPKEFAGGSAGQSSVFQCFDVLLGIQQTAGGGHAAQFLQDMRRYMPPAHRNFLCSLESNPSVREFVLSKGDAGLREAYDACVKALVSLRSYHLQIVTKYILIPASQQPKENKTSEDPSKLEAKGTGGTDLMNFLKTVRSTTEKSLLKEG

[3] = DPPH radical scavenging activity assessed as reducing ability at 5 to 160 uM after 30 mins by spectrophotometry; settings: 0.5 h
Mus musculus [4] = assay: Upregulation of IDO1 expression in cytoplasm of C57BL/6 mouse tumor allografted with mouse LLC cells at 200 mg/kg, po qd after 14 days by immunohistochemical analysis; format: functional, organism-based; set-up: dose 200 mg/kg
Procedure, shortened: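 LLC allografts in C57BL/6 mice, sc at 2 × 10^6 cells. Oral dosing once daily at 200 mg/kg or 0.5% CMC vehicle from 5 mm tumor diameter for 14 days. Tumors and TDLNs cut into 5 μm sections with heat antigen retrieval. Rabbit Foxp3 Ab (1/100) or mouse IDO-1 Ab (1/50) applied 1 h, then Alexa Fluor secondary 30 min. Nuclei counterstained; imaged at ×200.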

Mus musculus [5] = assay: In vivo inhibition of IDO1 in C57BL/6 mouse allografted with mouse LLC cells assessed as kynurenine to tryptophan ratio in plasma at 200 mg/kg, po qd after 14 days by HPLC analysis relative to control; format: functional, organism-based; set-up: dose 200 mg/kg
Procedure, shortened: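 C57BL/6 mice, 8 weeks old, given 2 × 10^6 LLC cells sc in right forelimb and randomized to three groups. Oral dosing once daily from 5 mm tumor diameter with 0.5% CMC vehicle or 200 mg/kg. Plasma taken after 14 days. Trp and Kyn measured by HPLC and Kyn/Trp ratio calculated, n = 9−10. One-way ANOVA against vehicle.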

[6] = test system: Lewis lung carcinoma cell line; assay: Antitumor activity against mouse LLC cells allografted in C57BL/6 mouse assessed as reduction in tumor volume at 200 mg/kg, po qd after 14 days; format: functional; settings: 336 h, read-out: TGI
[7] = target: T1, Indoleamine 2,3-dioxygenase 1; assay: Binding affinity to human IDO1 by SPR assay
Procedure, shortened: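 SPR at 25 °C on purified human IDO-1 immobilized on a CM5 sensor chip, compound injected at a series of concentrations. Running buffer PBS with 0.1% dodecylmaltoside, 0.05 mM EDTA and 5% DMSO, pH 7.4. KD taken as the equilibrium dissociation constant from instrument evaluation.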
Target sequence in this assay (P14902 whole entry): as above

Mus musculus [8] = assay: Reduction of Foxp3 expression in nucleus of C57BL/6 mouse tumor allografted with mouse LLC cells at 200 mg/kg, po qd after 14 days by immunohistochemical analysis
[9] = target: T1, Indoleamine 2,3-dioxygenase 1; assay: Inhibition of human recombinant IDO1 using L-tryptophan as substrate
Target sequence in this assay (P14902 whole entry): as above

[10] = target: T1, Indoleamine 2,3-dioxygenase 1; assay: Mixed competitive inhibition of human recombinant IDO1 using L-tryptophan as substrate; procedure, shortened: as §1
Target sequence in this assay (P14902 whole entry): as above

[11] = target: T1, Indoleamine 2,3-dioxygenase 1; assay: Competitive inhibition of human recombinant IDO1 using L-tryptophan as substrate
Target sequence in this assay (P14902 whole entry, looked up): as the sequence (P14902 whole entry) above

[12] = DPPH radical scavenging activity assessed as reducing ability at […] after 30 mins by spectrophotometry; format: physicochemical; settings: 0.5 h
Procedure, shortened: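 Tryptanthrins at 5, 10, 20, 40, 80 or 160 μM in DMSO (100 μL) mixed with 100 μL DPPH radical (100 μM in ethanol, acetate-buffered pH 5.5). Absorbance at 517 nm read after 30 min gentle shaking in the dark. Ascorbic acid as reference. Triplicates.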

pIC50 [1]	pIC50 [2]	pKi [2]	Activity [3]	Compound	further results
6.11	4.80	5.07		O=C1c2ccccc2N[C@H]2[C@H](O)c3ccccc3N12	
7.27	6.24	6.41	Not Active	O=C1c2cc(Br)ccc2-n2c1nc1ccccc1c2=O	
7.64	6.27	6.79	Not Active	O=C1c2cc(F)ccc2-n2c1nc1ccccc1c2=O	Activity (Mus musculus [4]): Active; inhibition (Mus musculus [5]): Active; inhibition in vivo at 200 mg/kg [6]: 62%; pKd [7]: 4.33; Activity (Mus musculus [8]): Active
7.57	5.09	5.02	Not Active	O=C1c2c(Cl)cccc2-n2c1nc1ccccc1c2=O	
				O=C1c2cc(F)ccc2N[C@H]2[C@H](O)c3ccccc3N12	pIC50 [9]: 3.35
6.33	5.57	5.26		O=C1c2cc(F)ccc2-n2c1nc1ccc(F)cc1c2=O	
6.74	4.13	4.31		O=C1c2ccc(Cl)cc2-n2c1nc1ccccc1c2=O	
	6.99	7.27	Not Active	O=C1c2cc([N+](=O)[O-])ccc2-n2c1nc1ccccc1c2=O	
7.27			Not Active	O=C1c2ccccc2-n2c1nc1ccccc1c2=O [TRYPTANTHRIN]	pIC50 [10]: 5.15; pKi [10]: 5.32
				O=C1c2cc(Cn3cc(-c4ccccc4)nn3)ccc2-n2c1nc1ccc(F)cc1c2=O	inhibition [1]: inactive; inhibition [11]: inactive
				Cc1ccc2c(c1)C(=O)c1nc3ccccc3c(=O)n1-2	pIC50 [10]: 3.92; pKi [10]: 3.66
				O=C1O[C@H]([C@@H](O)CO)C(O)=C1O [ASCORBIC ACID]	Activity [12]: Active
				O=C1c2ccccc2-n2c1nc1ccc(F)cc1c2=O	pIC50 [9]: 3.06
7.61	5.21	5.34		O=C1c2ccccc2N[C@H]2[C@H](O)c3cc(F)ccc3N12	
